These results are taken from ChEMBL document CHEMBL3232997, “Synthesis and biological evaluation of a series of benzoxazole/benzothiazole-containing 2,3-dihydrobenzo[b][1,4]dioxine derivatives as potential antidepressants” (Bioorg Med Chem Lett, 2014).

Broadly, the Ki is a measure of affinity in units of concentration, obtained from inhibition or displacement. In general, ED50 refers to the midpoint of the dose-response relation.

For series [1], the target named is T1, 5-hydroxytryptamine receptor 1A (Rattus norvegicus, UniProt P19327).
T1 sequence (P19327 whole entry): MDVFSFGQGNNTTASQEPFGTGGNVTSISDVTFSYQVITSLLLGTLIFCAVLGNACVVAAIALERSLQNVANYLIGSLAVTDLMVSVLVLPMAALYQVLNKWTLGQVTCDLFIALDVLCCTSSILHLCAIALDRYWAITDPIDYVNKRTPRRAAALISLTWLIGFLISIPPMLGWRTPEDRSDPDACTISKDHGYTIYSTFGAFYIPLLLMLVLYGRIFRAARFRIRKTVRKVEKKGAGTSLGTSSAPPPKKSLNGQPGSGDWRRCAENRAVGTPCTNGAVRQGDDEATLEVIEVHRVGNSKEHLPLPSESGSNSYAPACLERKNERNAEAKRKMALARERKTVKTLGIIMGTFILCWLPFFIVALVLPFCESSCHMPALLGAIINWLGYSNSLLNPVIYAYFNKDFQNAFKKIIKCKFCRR
The series can be described thus: Displacement of [3H]8-OH-DPAT from rat cerebral cortex 5-HT1A receptor after 30 mins by liquid scintillation counting. It counts as tissue-based. Summed up: (§1)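 Competition binding on rat cerebral cortex homogenates. 5-HT1A was labelled with [3H]-8-hydroxy-2-(di-n-propylamino)tetralin and 5-HT2A with [3H]ketanserine. The method followed a previously reported procedure. Ki values are reported as mean ± SEM.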
(Displacement assays read how much labelled ligand stays bound in the presence of the test substance.)

For series [2], the target named is 5-hydroxytryptamine receptor 2A (Rattus norvegicus, UniProt P14842). The experiment in a line: Displacement of [3H]-ketanserin from rat cerebral cortex 5-HT2A receptor after 30 mins by liquid scintillation counting. It counts as tissue-based. The method, boiled down:
as §1

The test system of series [3] is Mus musculus. The series can be described thus: Antidepressant activity in Kunming mouse assessed as decrease in immobility time at 40 mg/kg, po by tail suspension test. It counts as functional, organism-based. Also noted: dose 40 mg/kg.
For series [4], the system named is Mus musculus. The experiment in a line: Antidepressant activity in Kunming mouse assessed as decrease in immobility time at 40 mg/kg, po by forced swimming test. In kind it is functional, organism-based. More on the design: dose 40 mg/kg.
The test system of series [5] is Mus musculus. The experiment in a line: Toxicity in Kunming mouse assessed as locomotor activity at 10 mg/kg, po measured for 10 mins (reference value: 1165 +/- 263 cm). In kind it is organism-based. More on the design: dose 10 mg/kg, route oral. The settings on record: in vivo. The method, boiled down: (§2)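 Mice were given test compound orally, with a vehicle-treated group as control. Locomotor activity was recorded for 10 min and reported as distance travelled (cm). Values are mean ± SEM, n = 10 per group. The test was used to rule out false positives in the swim and tail-suspension tests.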

The subject of series [6] is Mus musculus. The series can be described thus: Toxicity in Kunming mouse assessed as locomotor activity at 40 mg/kg, po measured for 10 mins (reference value: 1165 +/- 263 cm). It counts as organism-based. The settings on record: in vivo. More on the design: dose 40 mg/kg, route oral. The method, boiled down: as §2
The subject of series [7] is Mus musculus. The experiment in a line: Antidepressant activity in po dosed Kunming mouse assessed as decrease in immobility time by forced swimming test. It counts as functional.
Series [8] has as its system Mus musculus. The experiment in a line: Toxicity in Kunming mouse assessed as locomotor activity at 100 mg/kg, po measured for 10 mins (reference value: 1165 +/- 263 cm). In kind it is organism-based. Also noted: dose 100 mg/kg, route oral. The settings on record: in vivo. The method, boiled down:
as §2

Activity calls are given as the source filed them. The rule behind the calls is not given here.

5-hydroxytryptamine receptor 2A, sequence (P14842 whole entry): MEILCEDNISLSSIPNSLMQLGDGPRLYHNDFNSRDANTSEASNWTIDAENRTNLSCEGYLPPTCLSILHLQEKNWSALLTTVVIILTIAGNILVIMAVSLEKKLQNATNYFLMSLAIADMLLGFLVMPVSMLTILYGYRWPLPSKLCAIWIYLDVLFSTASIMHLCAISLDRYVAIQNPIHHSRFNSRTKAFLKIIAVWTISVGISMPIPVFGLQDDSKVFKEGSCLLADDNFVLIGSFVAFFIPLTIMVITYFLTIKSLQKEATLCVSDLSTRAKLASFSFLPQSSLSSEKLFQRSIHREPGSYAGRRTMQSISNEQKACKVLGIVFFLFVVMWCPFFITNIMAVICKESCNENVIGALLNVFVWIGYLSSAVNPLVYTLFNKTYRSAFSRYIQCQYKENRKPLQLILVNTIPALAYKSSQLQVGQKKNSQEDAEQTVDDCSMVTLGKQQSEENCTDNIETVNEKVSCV

As to `O=C(NCCN1CCC(c2nc3ccccc3s2)CC1)C1COc2ccccc2O1` (stereo not given), the Ki in series [1] came to 94 nM; in series [2] it was 113 nM.
For `c1ccc(C2Oc3ccccc3OC2COCCCCCN2CCC(c3nc4ccccc4o3)CC2)cc1` (stereo not given) the same measures were 106 nM and 0.74 nM.
For `CC1Oc2ccccc2OC1COCCCN1CCC(c2nc3ccccc3s2)CC1` (stereo not given), the results for the Ki in series [1] and in series [2] were 103 nM and 131 nM, respectively.
As for `c1ccc(C2Oc3ccccc3OC2COCCCN2CCC(c3nc4ccccc4o3)CC2)cc1` (stereo not given), the “antidepressant activity (active/inactive)” value with Mus musculus [3] is “Active”. Further, the “Decrease in immobility time” value in the series on Mus musculus [4] was “Active”. The inhibitory constant (Ki) in series [1] was 51 nM; in series [2], 4.1 nM.
On to `c1ccc(C2Oc3ccccc3OC2COCCCCN2CCC(c3nc4ccccc4s3)CC2)cc1` (stereo not given), for which, in the series with Mus musculus [3], the “antidepressant activity (active/inactive)” value was “Active”. For the same compound, in the series on Mus musculus [4], the “Decrease in immobility time” value is “Active”. Besides, the Ki in series [1] came to 31 nM; in series [2], 24 nM.
Take `O=C(NCCCN1CCC(c2nc3ccccc3s2)CC1)C1COc2ccccc2O1` (stereo not given): the “antidepressant activity (active/inactive)” value with Mus musculus [3] was “Active”. Besides, in the series with Mus musculus [4], the “Decrease in immobility time” value was “Active”. Further, the values for the inhibition constant (Ki) in series [1] and in series [2] were 85 nM and 90 nM, respectively.
As for `O=C(NCCCN1CCC(c2nc3ccccc3o2)CC1)C1COc2ccccc2O1` (stereo not given), in the series with Mus musculus [3], the “antidepressant activity (active/inactive)” value is “Active”. For the same compound, the “Decrease in immobility time” value in the series with Mus musculus [4] is “Active”. Further, the Ki was 84 nM in series [1] and 88 nM in series [2].
With `c1ccc(C2Oc3ccccc3OC2COCCCN2CCC(c3nc4ccccc4s3)CC2)cc1` (stereo not given), the “antidepressant activity (active/inactive)” value in the series on Mus musculus [3] was “Active”. The “Decrease in immobility time” value in the series on Mus musculus [4] was “Active”. Moreover, the figures for the Ki in series [1] and in series [2] were 134 nM and 19 nM, respectively.
Consider `CN(C)CCCN1c2ccccc2CCc2ccccc21` [IMIPRAMINE], for which the Activity in the series on Mus musculus [5] is on record as 1248 cm.
Turning to `O=C(NCCN1CCC(c2nc3ccccc3o2)CC1)C1COc2ccccc2O1` (stereo not given), the inhibition constant (Ki) worked out at 76 nM in series [1] and 87 nM in series [2].
`c1ccc2c(c1)OCC(COCCCN1CCC(c3nc4ccccc4s3)CC1)O2` (stereo not given): the values for the Ki in series [1] and in series [2] were 92 nM and 28 nM, respectively.
Turning to `c1ccc(C2Oc3ccccc3OC2COCCCCCN2CCC(c3nc4ccccc4s3)CC2)cc1` (stereo not given), the Ki in series [1] amounted to 131 nM; in series [2], 148 nM.
Regarding `c1ccc(C2Oc3ccccc3OC2COCCCCN2CCC(c3nc4ccccc4o3)CC2)cc1` (stereo not given), in the series on Mus musculus [3], the “antidepressant activity (active/inactive)” value is “Active”. Also, the Activity with Mus musculus [6] stood at 1114 cm; in the series on Mus musculus [8], 1150 cm; in the series with Mus musculus [5] it was 1180 cm. Further, the “Decrease in immobility time” value in the series on Mus musculus [4] is “Active”. The values for the Ki in series [1] and in series [2] were 17 nM and 0.71 nM, respectively. Further, the ED50 in the series on Mus musculus [7] was determined as 39 mg/kg.
For the compound `CC1Oc2ccccc2OC1COCCCN1CCC(c2nc3ccccc3o2)CC1` (stereo not given), the Ki in series [1] turned out to be 152 nM; in series [2], 8.2 nM.
In the case of `c1ccc2c(c1)OCC(COCCCN1CCC(c3nc4ccccc4o3)CC1)O2` (stereo not given), the inhibition constant Ki in series [1] turned out to be 120 nM; in series [2] it was 30 nM.
